The text below walks through data of ChEMBL document CHEMBL4265924, “Inhibitor for FcεRI expression on mast cell from Verbasucum thapsus L” (2018).

In assay [1] the test system is HMC1. Kind of assay: Inhibition of FCepsilonRI expression in human HMC1 cells at 30 to 100 uM after 72 hrs by flow cytometric analysis. The format is functional, cell-based. The gist of the method: (§1)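 HMC-1 human mast cells exposed to test sample for 72 h, then harvested and stained with anti-FcεRI α-chain antibody plus FITC-labelled secondary antibody; surface FcεRI read as FITC fluorescence by flow cytometry. Mean ± SD of triplicate experiments.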

Assay [2] deals with HMC1. Kind of assay: Inhibition of FCepsilonRI expression in human HMC1 cells at 30 uM after 72 hrs by flow cytometric analysis. The format is functional. Particulars: for inhibition (INH): in the assay text read “30 ug/mL” for “30 uM”. The gist of the method:
as §1

The subject of assay [3] is HMC1. Kind of assay: Inhibition of FCepsilonRIbeta subunit mRNA expression in human HMC1 cells at 50 to 100 uM after 36 hrs by RT-PCR analysis.
Assay [4] concerns HMC1. Kind of assay: Inhibition of FCepsilonRIgamma subunit mRNA expression in human HMC1 cells at 50 to 100 uM after 36 hrs by RT-PCR analysis. Type of assay: functional, cell-based. The gist of the method:
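After 36 h culture of HMC-1 cells with compound, total RNA extracted; mRNA of each FcεRI subunit measured by RT-PCR with ethidium bromide staining of products, normalized to g3pdh and compared with vehicle. Mean ± SD, triplicate experiments.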

Activity calls are given as the source filed them. No cut-off for these calls is given here.

What is called inhibition is how much of the control response was suppressed. For the compound `COc1cc2ccc(=O)oc2c(O)c1OCC(O)C(C)(C)O` (stereo unspecified), the inhibition result in the assay on HMC1 [1] is “inactive”.
On the same count and under the same terms, under `COc1cc2ccc(=O)oc2c(OC)c1OCC(O)C(C)C` (stereo unspecified) stands “Active”; under `COc1cc2ccc(=O)oc2c(OC)c1OCC1OC1(C)C` (stereo unspecified), “Active”; under `COc1cc2ccc(=O)oc2c(OC)c1OCCC(C)(C)O`, “Active”.
Take `COc1cc2ccc(=O)oc2c(OC)c1OCCC(C)C`: the inhibition entry in the assay with HMC1 [1] is “Active”.
Turning to `COc1cc2ccc(=O)oc2c(OC)c1OCC(O)C(C)(C)O` (racemic) [listing 1 of 2 here], the “inhibition (INH)” value with HMC1 [2] is reported as 49%.
Take `COc1c(OCC(O)C(C)(C)O)c(O)cc2ccc(=O)oc12` (racemic): the inhibition result in the assay on HMC1 [1] was “inactive”.
With `COc1cc2ccc(=O)oc2c(OC)c1OCC(O)C(C)(C)O` (racemic) [listing 2 of 2 here], the inhibition entry in the assay on HMC1 [3] was “Active”. For the same compound, the inhibition entry with HMC1 [4] is “inactive”.
`COc1cc2ccc(=O)oc2c(OC)c1OCC(O)C(C)(C)O` (single isomer, unassigned; enantiomer 1): the “inhibition (INH)” value in the assay with HMC1 [2] is 45.1%.
In the assay on HMC1 [2] (Homo sapiens, HMC1, 72 h), `COc1cc2ccc(=O)oc2c(OC)c1OCC(O)C(C)(C)O` (stereo in doubt) yielded an inhibition at 30 µM of 44.3%.
